Data reported in ChEMBL document CHEMBL3997766, “Synthesis and pre-clinical studies of new amino-acid ester thiazolide prodrugs” (Eur J Med Chem, 2017).

Columns and labels:
Rattus norvegicus [1] = assay: Cmax in Sprague-Dawley rat assessed as Tizoxanide level in plasma at 6 mg/kg, iv administered as single dose; format: ADME, organism-based; set-up: dose 6 mg/kg, route intravenous; conditions: in vivo
In short: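 Rats in groups of three received one compound as a single oral dose (30 mg/kg) or a single intravenous injection (6 mg/kg), with four compounds studied separately. Serial blood samples were drawn at 5, 10, 15 and 30 min and at 1, 2, 4, 8, 23 and 24 h post-dose. Plasma parent drug and metabolites were quantified and PK parameters were derived.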

Rattus norvegicus [2] = assay: AUC (0 to t) in male Sprague-Dawley rat assessed as Tizoxanide-glucuronide level in plasma at 6 mg/kg, iv administered as single dose; format: ADME, organism-based; conditions: in vivo
In short: (§1)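 Plasma tizoxanide and tizoxanide glucuronide were measured and PK parameters derived. AUCs were dose-corrected to 30 mg/kg for bioavailability.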

Rattus norvegicus [3] = assay: Toxicity in Sprague-Dawley rat assessed as effect on respiratory rate by measuring breaths per minute at 100 to 1000 mg/kg administered as single dose via oral gavage; format: organism-based; conditions: in vivo
In short: (§2)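 Respiratory safety study: conscious rats, 3 groups of 6 (3M/3F), given single oral-gavage doses of 100, 300 or 1000 mg/kg, with an untreated control group. Respiratory rate (breaths per minute), tidal volume and minute volume were recorded, and mortality was noted.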

Rattus norvegicus [4] = assay: AUC (0 to t) in Sprague-Dawley rat assessed as Tizoxanide level in plasma at 6 mg/kg, iv administered as single dose; format: ADME, organism-based; conditions: in vivo; in short: as §1
Rattus norvegicus [5] = assay: Neurotoxicity in Sprague-Dawley rat assessed as decreased activity at 1000 mg/kg administered via oral gavage as single dose after 4 to 24 hrs; format: toxicity, organism-based; conditions: in vivo
In short: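 Three groups of 10 rats (5M/5F) received a single dose by oral gavage of 100, 300 or 1000 mg/kg, and an untreated group served as control. Clinical signs of CNS effects were recorded at 4 and 24 h after treatment.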

Rattus norvegicus [6] = assay: Toxicity in Sprague-Dawley rat assessed as mortality at 100 to 1000 mg/kg administered as single dose via oral gavage; format: organism-based; conditions: in vivo
In short: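 CNS safety study in rats: single oral-gavage doses of 100, 300 or 1000 mg/kg to 3 groups of 10 (5M/5F), with an untreated control group. Clinical signs (activity, abdominal tone, breathing, tremors, pain response) were recorded at 4 and 24 h after dosing, and mortality was noted.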

Rattus norvegicus [7] = assay: Toxicity in Sprague-Dawley rat assessed as effect on respiratory rate by measuring minute volume dose at 100 to 300 mg/kg administered as single dose via oral gavage; format: organism-based; conditions: in vivo; in short: as §2
Rattus norvegicus [8] = assay: Toxicity in Sprague-Dawley rat assessed as body weight gain at 75 mg/kg administered as oral gavage qd for 28 consecutive days measured during last 3 weeks of dosing; format: organism-based; conditions: in vivo, 504 h
In short: (§3)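 Sub-acute study in Sprague-Dawley rats dosed orally with a suspension at 10, 30 and 75 mg/kg once daily for 28 consecutive days. Four groups of up to 30 rats each (15M/15F).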

Rattus norvegicus [9] = assay: Toxicity in Sprague-Dawley rat assessed as early death at 10 to 75 mg/kg administered as oral gavage qd for 28 consecutive days measured up to day 43; format: organism-based; conditions: in vivo
In short: (§4)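 Sub-acute study in Sprague-Dawley rats: 10, 30 or 75 mg/kg given orally once a day for 28 consecutive days as a yellow suspension. There were 4 groups of up to 30 rats each (15M/15F), including a control. Body weight, clinical observations and terminal findings were assessed.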

Rattus norvegicus [10] = assay: Toxicity in Sprague-Dawley rat assessed as effect on food consumption at 10 to 75 mg/kg administered as oral gavage qd for 28 consecutive days measured once per week during compound dosing; format: organism-based; conditions: in vivo; in short: as §4
Rattus norvegicus [11] = assay: Toxicity in Sprague-Dawley rat at 10 to 75 mg/kg administered as oral gavage qd for 28 consecutive days by ophthalmoscopic method; format: organism-based; conditions: in vivo; in short: as §4
Rattus norvegicus [12] = assay: Toxicity in Sprague-Dawley rat assessed as decrease in serum total albumin level at 75 mg/kg administered as oral gavage qd for 28 consecutive days followed by 2 weeks recovery period measured on day 43; format: organism-based; conditions: in vivo, 336 h; in short: as §3
Rattus norvegicus [13] = assay: Toxicity in Sprague-Dawley rat assessed as increase in total bilirubin level at 30 to 75 mg/kg administered as oral gavage qd for 28 consecutive days followed by 2 weeks recovery period measured on day 43; format: organism-based; conditions: in vivo, 336 h; in short: as §3
Rattus norvegicus [14] = assay: Toxicity in Sprague-Dawley rat assessed as increase in liver to body weight ratio at 75 mg/kg administered as oral gavage qd for 28 consecutive days measured on day 29; format: organism-based; conditions: in vivo; in short: as §3
Rattus norvegicus [15] = assay: Toxicity in Sprague-Dawley rat assessed as increase in spleen to body weight ratio at 75 mg/kg administered as oral gavage qd for 28 consecutive days measured on day 29; format: organism-based; conditions: in vivo; in short: as §3
Rattus norvegicus [16] = assay: Toxicity in Sprague-Dawley rat assessed as epithelial hyperplasia in stomach at 30 to 75 mg/kg administered as oral gavage qd for 28 consecutive days measured on day 29 by microscopic method; format: organism-based; conditions: in vivo; in short: as §4
Rattus norvegicus [17] = assay: Toxicity in Sprague-Dawley rat assessed as mixed cell inflammation in stomach at 30 to 75 mg/kg administered as oral gavage qd for 28 consecutive days measured on day 29 by microscopic method; format: organism-based; conditions: in vivo; in short: as §4
Rattus norvegicus [18] = assay: Toxicity in Sprague-Dawley rat assessed as hemorrhage in duodenum at 75 mg/kg administered as oral gavage qd for 28 consecutive days measured on day 29 by microscopic method; format: organism-based; conditions: in vivo; in short: as §3
Rattus norvegicus [19] = assay: Toxicity in Sprague-Dawley rat assessed as eosinophilic cytoplasmic bodies in epithelial cells of stomach at 10 to 75 mg/kg administered as oral gavage qd for 28 consecutive days followed by 2 weeks recovery period by microscopic method; format: organism-based; conditions: in vivo, 336 h; in short: as §3
Rattus norvegicus [20] = assay: Toxicity in Sprague-Dawley rat assessed as eosinophilic cytoplasmic bodies in epithelial cells of duodenum at 75 mg/kg administered as oral gavage qd for 28 consecutive days followed by 2 weeks recovery period by microscopic method; format: organism-based; conditions: in vivo, 336 h; in short: as §3
Canis familiaris [21] = assay: Toxicity in Beagle dog assessed as early death at 5 to 25 mg/kg, po administered as gelatin capsule once daily for 28 days measured on day 29; format: organism-based, Canis lupus familiaris; conditions: in vivo, 672 h
In short: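 Sub-acute study in Beagle dogs: 5, 15 or 25 mg/kg/day given orally in a single gelatin capsule once a day for 28 consecutive days to assess systemic exposure and toxicity, with NOAEL determination.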

Canis familiaris [22] = assay: Toxicity in Beagle dog assessed as emesis at 25 mg/kg, po administered as gelatin capsule once daily for 28 days measured on day 29 followed by 2 weeks recovery period measured on day 43; format: organism-based, Canis lupus familiaris; conditions: in vivo
In short: (§5)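 Sub-acute study in Beagle dogs dosed orally by gelatin capsule at 5, 15 and 25 mg/kg once a day for 28 consecutive days.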

Canis familiaris [23] = assay: Toxicity in Beagle dog assessed as body weight gain up to 25 mg/kg, po administered as gelatin capsule once daily for 28 days measured on day 29; format: organism-based, Canis lupus familiaris; conditions: in vivo, 672 h; in short: as §5
Canis familiaris [24] = assay: Toxicity in Beagle dog assessed as change in food consumption up to 25 mg/kg, po administered as gelatin capsule once daily for 28 days; format: organism-based, Canis lupus familiaris; conditions: in vivo, 672 h; in short: as §5
Canis familiaris [25] = assay: Toxicity in Beagle dog assessed as thickened duodenum up to 25 mg/kg, po administered as gelatin capsule once daily for 28 days measured on day 29; format: organism-based, Canis lupus familiaris; conditions: in vivo, 672 h; in short: as §5
Canis familiaris [26] = assay: Toxicity in Beagle dog assessed as organ weight up to 25 mg/kg, po administered as gelatin capsule once daily for 28 days; format: organism-based, Canis lupus familiaris; conditions: in vivo, 672 h; in short: as §5
Canis familiaris [27] = assay: Toxicity in Beagle dog up to 25 mg/kg, po administered as gelatin capsule once daily for 28 days measured on day 29; format: organism-based, Canis lupus familiaris; conditions: in vivo, 672 h; in short: as §5

Structure (SMILES): CC(C)(C)[C@H](N)C(=O)Oc1ccccc1C(=O)Nc1ncc([N+](=O)[O-])s1.Cl
- Cmax (Rattus norvegicus [1]): 12800 ng/mL
- AUCt (Rattus norvegicus [2]): 13600 ng·h/mL
- Activity (Rattus norvegicus [3]): Toxic
- AUCt (Rattus norvegicus [4]): 5210 ng·h/mL
- Activity (Rattus norvegicus [5]): Toxic
- Activity (Rattus norvegicus [6]): Non-Toxic
- Activity (Rattus norvegicus [7]): Non-Toxic
- Activity (Rattus norvegicus [8]): Non-Toxic
- Activity (Rattus norvegicus [9]): Non-Toxic
- Activity (Rattus norvegicus [10]): Non-Toxic
- Activity (Rattus norvegicus [11]): Non-Toxic
- Activity (Rattus norvegicus [12]): Toxic
- Activity (Rattus norvegicus [13]): Toxic
- Activity (Rattus norvegicus [14]): Toxic
- Activity (Rattus norvegicus [15]): Toxic
- Activity (Rattus norvegicus [16]): Toxic
- Activity (Rattus norvegicus [17]): Toxic
- Activity (Rattus norvegicus [18]): Toxic
- Activity (Rattus norvegicus [19]): Non-Toxic
- Activity (Rattus norvegicus [20]): Non-Toxic
- Activity (Canis familiaris [21]): Non-Toxic
- Activity (Canis familiaris [22]): Non-Toxic
- Activity (Canis familiaris [23]): Non-Toxic
- Activity (Canis familiaris [24]): Non-Toxic
- Activity (Canis familiaris [25]): Non-Toxic
- Activity (Canis familiaris [26]): Non-Toxic
- Activity (Canis familiaris [27]): Non-Toxic
